Test results taken from PMC10496428 (ACS Infectious Diseases, 2023).

Tests used:
[1] = test system: P. falciparum purified merozoites (Nluc parasites); assay: Invasion inhibition assay with purified merozoites; format: cell-based, Plasmodium falciparum; conditions: heparin 100 μg/mL, C1 4 μM, chloroquine 75 nM
In short: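 Purified Nluc merozoites were exposed to test compound for 30 min. Compound was then removed and newly invaded parasites grown for 24 h before Nluc quantification. Controls were heparin (100 μg/mL), C1 (4 μM) and chloroquine (75 nM). Values are relative to DMSO, with three biological replicates.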

[2] = test system: P. falciparum Hyp1-Nluc late schizonts; assay: 4 h egress assay; format: cell-based, Plasmodium falciparum; conditions: for 4-Hour Egress EC50: dilution series, DNI = did not inhibit
In short: (§1)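 Hyp1-Nluc 3D7 parasites were sorbitol-synchronised, grown to late schizonts and isolated on a 67% Percoll gradient. They were given a 4 h window to egress and invade RBCs in test compound, either at 10× growth EC50 or as a dilution series. Egress was read as Nluc in harvested medium with NanoGlo substrate. Background controls were subtracted from egress and invasion values, then normalised to 0.1% DMSO. Three biological replicates were run, with SD.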

[3] = test system: MMV390048 resistant Dd2 with S743T mutation in PI4KIIIB; assay: 72 h growth assay, [3H]-hypoxanthine incorporation; format: cell-based, Plasmodium falciparum; conditions: 3H-hypoxanthine incorporation assay
In short: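 This was a modified [3H]-hypoxanthine incorporation assay over 72 h. It compared parental Dd2 with an MMV390048-resistant Dd2 line carrying PI4KIIIB S743T.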

[4] = test system: P. falciparum Nluc trophozoite-stage parasites; assay: Protein secretion and export; format: cell-based, Plasmodium falciparum; conditions: 5 h treatment; brefeldin A 5 μg/mL, torin 2 10 nM, M-797 4.8 μM, OGHL250 3.1 μM, WEHI-518 200 nM, C3 1.2 μM, KDU731 300 nM
In short: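 Nluc-exporting P. falciparum, synchronized with 5% sorbitol and Percoll, grown in human RBCs at 37 °C under 1% O2/5% CO2; trophozoites at 20–24 hpi treated 5 h with test compound (0.1% DMSO vehicle). Cells differentially lysed to release RBC only, RBC plus PV, or all compartments, and Nluc signal measured in each fraction. Three biological replicates of three technical replicates.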

[5] = test system: P. falciparum Hyp1-Nluc parasites; assay: 4 h invasion / early ring-stage development assay; format: cell-based, Plasmodium falciparum; conditions: 4 h treatment at 10× EC50 for growth; for Invasion / early ring-stage development normalized to 0.1% DMSO: then 24 h growth without compound
In short: as §1

[6] = test system: Nluc; assay: Nluc counter screen on parasite lysates; format: biochemical; conditions: 10x EC50 of growth, 10 min at 37 °C
In short: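 Hyp1-Nluc schizonts at 1% haematocrit and 1–2% parasitaemia were lysed in 1x NanoGlo buffer. Lysates were added to test compound and incubated 10 min at 37 °C. Nluc activity was read by furimazine bioluminescence and normalised to 0.1% DMSO.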

CN1CCC(c2cc(-c3ccncc3)c(-c3ccc(F)cc3)[nH]2)CC1 [Compound C1, 4-[2-(4-fluorphenyl)-5-(1-methylpiperidine-4-yl)-1H-pyrrol-3-yl]pyridine]
Invasion of purified merozoites relative to 0.1% DMSO (controls) [1]: directly inhibited merozoite invasion
Egress over a 4 h window, compared to 0.1% DMSO control normalized to 100% ([2]; OGHL compounds at 10× EC50 of growth): 38%

COc1ccc(-c2c(C)nn3c(N)c(C#N)cnc23)cc1OC [Compound M-797]
fold resistance of S743T parasites compared to parental Dd2 [3]: 2 fold
Export of Nluc reporter into the RBC compartment relative to DMSO [4]: significantly reduced export into the RBC compartment
4-Hour Egress EC50 [2]: did not block egress

CN(C(=O)c1ccn2ncc(-c3ccc(C(N)=O)cc3)c2c1)c1ccc(C#N)cn1 [KDU731]
Export of Nluc reporter into the RBC compartment relative to DMSO [4]: reduced protein export into the RBC compartment

COc1ccc(CNc2nc(-c3ccc(C(=O)O)nc3)nc3sc4c(c23)CCCC4)cc1Cl [OGHL121, Clc1c(ccc(c1)CNc2nc(nc3sc4c(c32)CCCC4)-c5cnc(cc5)C(=O)O)OC]
Invasion inhibition normalized to 0.1% DMSO [5]: < 50%
Invasion / early ring-stage development normalized to 0.1% DMSO [5]: borderline

CNS(=O)(=O)c1ccccc1Nc1nc(Nc2ccc(N3CCOCC3)cc2OC)ncc1Br [OGHL134, Brc1c(nc(nc1)Nc2c(cc(cc2)N3CCOCC3)OC)Nc4c(cccc4)S(=O)(=O)NC]
Invasion inhibition normalized to 0.1% DMSO [5]: < 50%
Invasion / early ring-stage development normalized to 0.1% DMSO [5]: borderline

Cn1cc(-c2cnc3[nH]cc(-c4cn(Cc5cccc(F)c5F)nn4)c3c2)cn1 [OGHL169, Fc1c(cccc1Cn2nnc(c2)-c3c[nH]c4ncc(cc43)-c5cn(nc5)C)F]
Invasion inhibition normalized to 0.1% DMSO [5]: < 50%
Invasion / early ring-stage development normalized to 0.1% DMSO [5]: < 50%

COc1cc(OC)c(CCNC(=O)c2cn3cc(-c4cc(OCC(=O)O)ccc4OC)nc3s2)c(OC)c1 [OGHL239, s1c3n(cc1C(=O)NCCc2c(cc(cc2OC)OC)OC)cc(n3)-c4c(ccc(c4)OCC(=O)O)OC]
direct inhibition of Nluc activity in parasite lysates [6]: strongly inhibit Nluc activity

COc1cc(C(=O)N(C)C)ccc1-c1cc2nccc(-c3ccc4ccncc4c3)c2o1 [OGHL250, N(C)(C)C(=O)c1cc(c(cc1)-c5oc2c(nccc2-c4cc3cnccc3cc4)c5)OC]
Export of Nluc reporter into the RBC compartment relative to DMSO [4]: did not significantly reduce export
4-Hour Egress EC50 [2]: did not inhibit parasite egress

C[C@H]1CCC/C=C/[C@@H]2C[C@H](O)C[C@H]2[C@H](O)/C=C/C(=O)O1 [brefeldin A]
Export of Nluc reporter into the RBC compartment relative to DMSO [4]: significantly reduced export into the RBC compartment

CCN(CC)CCCC(C)Nc1ccnc2cc(Cl)ccc12 (stereo not shown) [chloroquine]
Invasion of purified merozoites relative to 0.1% DMSO (controls) [1]: had no effect on invasion

Nc1ccc(-c2ccc3ncc4ccc(=O)n(-c5cccc(C(F)(F)F)c5)c4c3c2)cn1 [torin 2]
Export of Nluc reporter into the RBC compartment relative to DMSO [4]: significantly reduced export into the RBC compartment

heparin
Invasion / early ring-stage development normalized to 0.1% DMSO [5]: almost complete invasion inhibition
